Published values pooled from the literature.
Lines come from different studies, so protocols differ.

Compound | system | setting | half-life [h]
Cc1ncsc1-c1ccc([C@H](C)NC(=O)[C@@H]2C[C@@H](O)CN2C(=O)[C@@H](NC(=O)CCCCCCCCC(=O)N2CCC(n3cc(-c4ccc5c(c4)CCN5C(=O)Cc4cccc(OC(F)(F)F)c4)c4c(N)ncnc43)CC2)C(C)(C)C)cc1 | male C57BL/6 mouse, plasma | intravenous, 1 mg/kg | 3.1
NCc1ccc(-c2nn(Cc3ccncc3)c3ccccc23)o1 | male CD-1 mouse, plasma | oral, 10 mg/kg | 1.75
CSC1O[C@@H]([C@H](NC(=O)[C@H]2NC[C@@H]3C[C@H](CC(C)C)CCO[C@H]32)[C@H](C)Cl)C(O)[C@@H](O)[C@H]1O (some centres unmarked) | mouse, plasma | intravenous, 3 mg/kg, single dose | 2.05
Cc1cc(-c2ccnc3[nH]cc(F)c23)cc(F)c1[C@@]1(O)[C@H](C)CN(C2CCS(=O)(=O)CC2)C[C@@H]1C | male CD-1 mouse, plasma | oral, 3 mg/kg | 2.5
COC1=CC(c2ccc[nH]2)=N/C1=C\c1cc(Cc2ccc(OC(F)(F)F)cc2)c(C)[nH]1.Cl | male CD-1 mouse, plasma | oral, 40 mg/kg, single dose | 51.9
COc1ccc(C[C@H](NC(=O)[C@H](C)NC(=O)CN2CCOCC2)C(=O)N[C@@H](Cc2ccccc2)C(=O)C2(C)CO2)cc1 (stereo in doubt) | mouse, plasma | intravenous, 20 mg/kg, single dose | 7.9
COCC(=O)N1CCc2[nH]c3c(Cl)c(Cl)ccc3c2[C@@H]1C | C57BL/6 mouse, blood | oral, 20 mg/kg | 4.82
Cc1ncsc1-c1ccc([C@H](C)NC(=O)[C@@H]2C[C@@H](O)CN2C(=O)[C@@H](NC(=O)CCCCCCCCCCC(=O)NCCCn2cc(-c3ccc4c(c3)CCN4C(=O)Cc3cccc(OC(F)(F)F)c3)c3c(N)ncnc32)C(C)(C)C)cc1 | mouse, plasma | intravenous, 1 mg/kg | 3.3
COC1=CC(c2ccc[nH]2)=N/C1=C\c1[nH]c(Cc2ccc(OC(F)(F)F)cc2)cc1Cc1ccc(OC(F)(F)F)cc1 | male CD-1 mouse, plasma | oral, 40 mg/kg, single dose | 9.71
OCc1nc2ccc(NCc3ccc(C(F)(F)F)cc3)cc2[nH]1 | male BALB/c mouse, plasma | oral, 10 mg/kg | 3.6
O=C1CCC(N2Cc3cc(C4CCN(Cc5ccccc5)CC4)ccc3C2=O)C(=O)N1 (centres unmarked) | male CD-1 mouse, plasma | oral, 3 mg/kg | 1.28
Cc1ccc(OCC(=O)N[C@@H](Cc2c[nH]c3ccccc23)C(=O)OC(C)C)cc1 | male Sprague-Dawley mouse, plasma | oral, 20 mg/kg | 6.1
Cc1ccc2c(c1)C(=O)[C@]1(O)CCN(c3ccc4nc(C)ccc4c3)C1=N2.Cl | mouse, brain | subcutaneous, 5 mg/kg | 10.5
Cc1cc(-c2ccnc3[nH]cc(F)c23)cc(F)c1[C@@]1(O)[C@H](C)CN(C(=O)CN)C[C@@H]1C | male CD-1 mouse, plasma | oral, 3 mg/kg | 8.5
Cc1[nH]c(C)c(S(=O)(=O)Nc2ccc(C(F)(F)F)c(Cl)c2)c1C(=O)N1CCC(F)(F)C1 | male CD-1 mouse, plasma | intraperitoneal, 40 mg/kg | 3.97
Cl.Fc1ccc(Oc2ccc(Nc3ccc4ncc(OCC5CCNCC5)nc4c3)cc2)cc1 | SCID mouse, plasma | intraperitoneal, 50 mg/kg | > 40
OCc1ccc(-c2nn(Cc3ccccc3)c3ccccc23)o1 | male CD-1 mouse, plasma | intravenous, 5 mg/kg | 1.39
CN(C)C(=O)c1cc2cnc(Nc3ccc(-c4ccc5c(=O)cc(N6CCOCC6)oc5c4)cc3)nc2n1C1CCCC1 | BALB/c mouse, plasma | oral, 20 mg/kg | 3.3
CCOC(=O)c1c(NC(=O)CNC(C)C)sc2c1CCCCC2 | male mouse, plasma | intraperitoneal, 5 mg/kg, single dose | 1.47
NCc1cc2c(cc1F)C(=O)N(C1CCC(=O)NC1=O)C2 (centres unmarked) | male CD-1 mouse, plasma | oral, 10 mg/kg | 2.3
COc1cccc2c(N3CCC(CCP(=O)(O)O)CC3)ncnc12 | female BALB/c mouse, serum | subcutaneous, 50 mg/kg, tumour-bearing | 1.7
NCc1ccc(-c2nn(Cc3ccccc3)c3ccccc23)o1 | male CD-1 mouse, plasma | intraperitoneal, 30 mg/kg | 2.33
CCCC[C@@H](NC(=O)[C@@H](Cc1cn(C(=O)OC)c2ccccc12)NC(=O)[C@H](CC(C)(C)C)NC(=O)N1[C@H](C)CCC[C@@H]1C)C(=O)O | male CD-1 mouse, plasma | intravenous, 3 mg/kg | 0.68
